Test results reported in PMC9468552 (Clinical and Translational Science, 2022).
Read-outs that look alike come from different tables or passages of the source.

Key:
[1] = biological target: T1, CYP3A4 (Homo sapiens, UniProt P08684); test: Study 008: effect of EDP‐305 on combined oral contraceptive; format: in vivo
[2] = biological target: T1, CYP3A4; test: Study 004: DDI of EDP‐305; format: in vivo
[3] = biological target: T1, CYP3A4; format: in vivo
[4] = system: messenger RNA (mRNA) for CYP1A2 and CYP3A4; conditions: incubation in liver microsomes (hepatocytes) in the presence of EDP‐305; preclinical studies; cited from earlier work
[5] = system: BCRP; conditions: in vitro; ref data on file; cited from earlier work
[6] = biological target: P‐gp (Homo sapiens, UniProt P08183); format: in vivo
P‐gp (Homo sapiens, UniProt P08183), sequence (P08183 whole entry): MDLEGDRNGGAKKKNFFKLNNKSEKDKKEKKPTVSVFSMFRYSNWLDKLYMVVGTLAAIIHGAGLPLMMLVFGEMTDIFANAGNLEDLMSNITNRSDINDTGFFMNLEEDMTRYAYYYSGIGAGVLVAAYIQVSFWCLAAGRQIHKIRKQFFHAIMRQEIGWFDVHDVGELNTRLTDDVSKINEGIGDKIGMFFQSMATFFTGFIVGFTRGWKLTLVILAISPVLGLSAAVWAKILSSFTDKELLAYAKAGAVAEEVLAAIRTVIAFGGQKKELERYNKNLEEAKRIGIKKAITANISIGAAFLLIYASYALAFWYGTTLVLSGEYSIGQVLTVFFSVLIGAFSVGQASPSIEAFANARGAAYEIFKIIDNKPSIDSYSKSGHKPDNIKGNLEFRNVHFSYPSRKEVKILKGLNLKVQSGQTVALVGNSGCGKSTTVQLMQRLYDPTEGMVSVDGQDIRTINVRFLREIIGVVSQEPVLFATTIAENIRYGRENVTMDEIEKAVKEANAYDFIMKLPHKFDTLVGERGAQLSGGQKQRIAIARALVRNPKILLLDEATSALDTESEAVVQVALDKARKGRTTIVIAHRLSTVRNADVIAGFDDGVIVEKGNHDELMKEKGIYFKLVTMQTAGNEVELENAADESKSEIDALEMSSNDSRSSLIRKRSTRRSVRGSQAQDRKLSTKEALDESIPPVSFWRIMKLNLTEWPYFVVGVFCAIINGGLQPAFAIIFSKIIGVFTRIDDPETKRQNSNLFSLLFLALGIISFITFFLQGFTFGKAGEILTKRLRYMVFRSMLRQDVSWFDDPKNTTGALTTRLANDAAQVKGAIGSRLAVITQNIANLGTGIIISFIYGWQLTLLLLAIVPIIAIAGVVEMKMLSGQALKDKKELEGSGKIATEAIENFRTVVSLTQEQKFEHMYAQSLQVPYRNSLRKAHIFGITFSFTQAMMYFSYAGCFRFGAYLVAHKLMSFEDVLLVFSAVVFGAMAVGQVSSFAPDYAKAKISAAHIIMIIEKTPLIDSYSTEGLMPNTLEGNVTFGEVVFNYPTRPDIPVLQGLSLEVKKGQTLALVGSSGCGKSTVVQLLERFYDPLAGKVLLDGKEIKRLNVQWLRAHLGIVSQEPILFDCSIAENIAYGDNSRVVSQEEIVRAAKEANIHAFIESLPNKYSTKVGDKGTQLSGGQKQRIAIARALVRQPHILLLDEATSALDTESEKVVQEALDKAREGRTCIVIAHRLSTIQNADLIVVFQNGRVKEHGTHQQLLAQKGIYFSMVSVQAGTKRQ

[7] = Safety/tolerability in the four DDI studies; format: in vivo, human; conditions: all four studies
[8] = relative bioavailability assessment; ref data on file; cited from earlier work
[9] = system: P‐gp; conditions: in vitro; ref data on file; cited from earlier work
[10] = Study 004: trough levels of EDP‐305 and metabolites with and without probes; format: in vivo, human
Outline: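 Healthy volunteers received single oral midazolam 2 mg and caffeine 200 mg on days 1 and 12, and rosuvastatin 20 mg on days 2 and 13. EDP‐305 was given as a 10 mg/30 ml oral suspension each morning on days 5–15 after an overnight fast. Predose troughs were drawn on days 5, 8 and 10–17. Parent and metabolites were measured by LC–MS/MS (range 0.0300–30.0 ng/ml).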

[11] = biological target: T2, CYP1A2 (Homo sapiens, UniProt P05177); test: Study 004: DDI of EDP‐305; format: in vivo; conditions: increase in caffeine AUC less than twofold
T2 sequence (P05177 1-516): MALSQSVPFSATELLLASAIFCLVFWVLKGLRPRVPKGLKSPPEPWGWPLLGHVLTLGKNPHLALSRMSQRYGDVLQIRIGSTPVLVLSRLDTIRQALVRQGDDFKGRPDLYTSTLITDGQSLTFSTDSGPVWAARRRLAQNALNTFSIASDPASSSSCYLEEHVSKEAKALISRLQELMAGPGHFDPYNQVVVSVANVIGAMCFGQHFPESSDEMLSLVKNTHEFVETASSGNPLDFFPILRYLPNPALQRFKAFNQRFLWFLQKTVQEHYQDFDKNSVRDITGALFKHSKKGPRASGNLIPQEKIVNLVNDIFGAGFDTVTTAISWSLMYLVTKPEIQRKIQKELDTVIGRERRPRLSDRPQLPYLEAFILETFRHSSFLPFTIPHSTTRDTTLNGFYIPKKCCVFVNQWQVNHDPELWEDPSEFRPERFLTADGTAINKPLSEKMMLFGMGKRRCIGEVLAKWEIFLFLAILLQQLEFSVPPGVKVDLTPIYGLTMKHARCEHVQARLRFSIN

[12] = cited from earlier work
[13] = system: cytochrome (CYP) 1A2, 2B6, 2C8, 2C9, 2C19, 2D6, and 3A4 isoenzymes; conditions: standard hepatic microsome studies; preclinical studies; cited from earlier work
[14] = radiolabeled mass balance study; ref data on file; Enanta Pharmaceuticals; cited from earlier work
[15] = biological target: T1, CYP3A4; format: in vivo; remark: listed apart in the source
Outline: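 Healthy subjects in a separate part took oral rifampin 600 mg once daily on days 5–16. EDP‐305 10 mg suspension was given on days 1 and 14 after a 10 h fast that continued ≥4 h postdose. Plasma was drawn predose and 0.5–12 h postdose, plus 24, 48 and 72 h before the morning rifampin dose. Analysis used LC–MS/MS and noncompartmental PK. A mixed model on ln values (subject random) gave the geometric LS mean ratio with 90% CI, with EDP‐305 alone as reference.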

[16] = system: OATP1B1 and OATP1B3; conditions: in vitro; ref data on file; cited from earlier work
[17] = system: BSEP, MRP2, P‐gp, and BCRP transporters; conditions: in vitro; ref data on file; cited from earlier work
[18] = biological target: T1, CYP3A4; format: in vivo; remark: listed apart in the source
[19] = 12‐week phase II study, 132 non‐cirrhotic patients; cited from earlier work
[20] = same dose/formulation; ref data on file; cited from earlier work
[21] = system: CYP1A2, 2B6, and 3A4; conditions: preclinical studies; cited from earlier work
[22] = system: OATP1B1/B3 and BCRP; test: Study 004: DDI of EDP‐305; format: in vivo, human
[23] = EDP‐305 10 mg + itraconazole 200 mg q.d. (test)
[24] = EDP‐305 10 mg alone (reference)
[25] = EDP‐305 + itraconazole vs EDP‐305 alone
[26] = EDP‐305 5 mg tablet + quinidine 300 mg BID (test)
[27] = EDP‐305 5 mg tablet alone (reference)
[28] = EDP‐305 + quinidine vs EDP‐305 alone
[29] = EDP‐305 2.5 mg tablet co‐administered with OC
[30] = EDP‐305 10 mg + rifampin 600 mg q.d. (test)
[31] = EDP‐305 + rifampin vs EDP‐305 alone
[32] = EDP‐305 5 mg tablet + fluconazole 400 mg QD (test)

T1 sequence (P08684 whole entry): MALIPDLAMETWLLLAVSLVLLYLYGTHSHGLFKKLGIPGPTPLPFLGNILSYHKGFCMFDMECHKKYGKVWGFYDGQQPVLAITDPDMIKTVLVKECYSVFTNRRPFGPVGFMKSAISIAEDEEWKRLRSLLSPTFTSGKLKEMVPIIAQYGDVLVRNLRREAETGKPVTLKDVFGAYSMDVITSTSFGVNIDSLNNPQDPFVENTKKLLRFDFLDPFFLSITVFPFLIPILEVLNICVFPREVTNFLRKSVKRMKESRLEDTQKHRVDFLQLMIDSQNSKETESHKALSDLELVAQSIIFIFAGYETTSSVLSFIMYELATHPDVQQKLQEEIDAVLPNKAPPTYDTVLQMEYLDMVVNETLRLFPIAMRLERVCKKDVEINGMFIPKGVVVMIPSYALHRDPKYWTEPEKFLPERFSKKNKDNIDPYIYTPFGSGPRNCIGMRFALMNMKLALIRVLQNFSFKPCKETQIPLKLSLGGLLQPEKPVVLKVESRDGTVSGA

## C#C[C@]1(O)CC[C@H]2[C@@H]3CCC4=CC(=NO)CC[C@@H]4[C@H]3CC[C@@]21CC (mixture of isomers) [norelgestromin]
[1]; OC + EDP‐305 vs OC alone
  AUC0,t, Geo LSMean ratio (90% CI): 0.99 (0.92, 1.05)
  Cmax, Geo LSMean ratio (90% CI): 0.94 (0.86, 1.02)
[1]; human, plasma, oral, AUC0,t, Geo LSMean, OC alone (reference), day 21
  AUC(0-t): 25.9 ng·h/mL
[1]; human, plasma, oral, Geo LSMean, OC + EDP‐305 2.5 mg tablet (test), day 21
  Cmax: 2.47 ng/mL
[1]; human, plasma, oral, Geo LSMean, OC alone (reference), day 21
  Cmax: 2.64 ng/mL
[1]; in words
  Peak and systemic exposures (Cmax and AUC0‐τ), OC + EDP‐305 vs OC alone: similar

## OCc1ncc2n1-c1ccc(Cl)cc1C(c1ccccc1F)=NC2 [1′‐hydroxymidazolam]
[2]; midazolam administered alone
  GM AUCR0‐inf, metabolite‐to‐parent ratio: 39.1%
[2]; midazolam administered with EDP‐305
  GM AUCR0‐inf, metabolite‐to‐parent ratio: 20.6%

## CC[C@H]1[C@@H](O)[C@@H]2[C@H](CC[C@]3(C)[C@@H]([C@H](C)CCNC(=O)NS(=O)(=O)c4ccc(C(C)(C)C)cc4)CC[C@@H]23)[C@@]2(C)CC[C@@H](O)C[C@@H]12 [EDP‐305]
[3]; [23]
  AUC0,inf, Geo LSMean: 1891.47 ng·h/mL
  Cmax, Geo LSMean: 50.48 ng/mL
[3]; [24]
  AUC0,inf, Geo LSMean: 360.31 ng·h/mL
  Cmax, Geo LSMean: 31.25 ng/mL
[3]; [25]
  delayed Tmax: 2 fold
  longer t1/2 (increase): 2.79 fold
[4]
  effect on mRNA for CYP1A2 and CYP3A4: concentration‐dependent downregulation
[5]
  BCRP substrate: unlikely to be a BCRP substrate
[6]; [26]
  AUC0,inf, Geo LSMean: 367.17 ng·h/mL
  Cmax, Geo LSMean: 31.78 ng/mL
[6]; [27]
  AUC0,inf, Geo LSMean: 353.24 ng·h/mL
  Cmax, Geo LSMean: 31.64 ng/mL
[6]; [28]
  AUC0,inf, Geo LSMean ratio (90% CI): 1.04 (0.95, 1.14)
  Cmax, Geo LSMean ratio (90% CI): 1.00 (0.92, 1.10)
  effect on EDP‐305 peak or systemic exposure: no apparent effect
  effect on Tmax, Vd/F, CL/F, and t1/2: minimal effect
[7]
  tolerability: well‐tolerated
[8]
  exposures of tablet compared to suspension: approximately twofold higher
[9]
  P‐gp substrate: has potential to be a P‐gp substrate
[10]; EDP‐305 10 mg daily from day 5, majority of subjects
  steady‐state concentrations achieved: ≤ 12 days
[10]; single doses of midazolam, caffeine, rosuvastatin
  effect of co‐administered enzyme or transporter probes on PK: no apparent effect
[11]
  classification as CYP1A2 inhibitor from increase in caffeine AUC: weak inhibitor of CYP1A2
[1]; [29]
  geometric mean t1/2: 9.6 h
  median Tmax: 4.0 h
[1]; co‐administration of combined OC and EDP‑305
  effect on serum progesterone levels: no effect
[12]; single doses up to 80 mg, multiple daily doses up to 20 mg for 14 days
  tolerability: well‐tolerated
[12]; visual inspection of trough concentrations, across all doses
  steady‐state pharmacokinetics reached: ≤ 9 days
[13]
  potential to inhibit CYP 1A2, 2B6, 2C8, 2C9, 2C19, 2D6, and 3A4: low potential to inhibit
[14]
  EDP‐305 in urine: not detected
  mean recovery of total radioactivity in feces: 78.7%
  mean recovery of total radioactivity in urine: 1.42%
[15]; [30]
  AUC0,inf, Geo LSMean: 137.92 ng·h/mL
  Cmax, Geo LSMean: 27.02 ng/mL
[15]; [24]
  AUC0,inf, Geo LSMean: 393.59 ng·h/mL
  Cmax, Geo LSMean: 29.62 ng/mL
[15]; [31]
  AUC0,inf, Geo LSMean ratio (90% CI): 0.35 (0.30, 0.41)
  effect on EDP‐305 peak exposure: no apparent effect
  effect on Tmax: no apparent effect
  higher CL/F: 2.77 fold
  higher Vd/F: 1.79 fold
  shorter t1/2: 0.35 fold
  total systemic exposure decreased: ~ 65%
[16]
  inhibition of OATP1B1 and OATP1B3: the potential for EDP‐305 to inhibit
[17]
  inhibition of BSEP, MRP2, P‐gp, and BCRP: low potential to inhibit
[18]; [32]
  AUC0,inf, Geo LSMean: 1537.60 ng·h/mL
  Cmax, Geo LSMean: 57.71 ng/mL
[18]; [27]
  AUC0,inf, Geo LSMean: 408.40 ng·h/mL
  Cmax, Geo LSMean: 32.73 ng/mL
[18]; EDP‐305 + fluconazole compared to EDP‐305 alone
  CL/F and Vd/F, change: decreased
[18]; EDP‐305 + fluconazole relative to EDP‐305 alone
  t1/2 increased: increased
[19]
  efficacy in patients with fibrotic NASH: reduced hepatic enzyme levels and liver fat
[2]; increase in midazolam AUC less than twofold
  classification as CYP3A4 inhibitor from increase in midazolam AUC: weak inhibitor of CYP3A4
[20]
  exposures in patients with NASH versus healthy subjects: approximately twofold higher
[21]
  potential to induce CYP1A2, 2B6, and 3A4: low potential

## CC(C)c1nc(NS(C)(=O)=O)nc(-c2ccc(F)cc2)c1/C=C/[C@@H](O)C[C@@H](O)CC(=O)O [N‐desmethyl‐rosuvastatin]
[22]; rosuvastatin administered alone
  GM AUCR0‐inf, metabolite‐to‐parent ratio: 16.6%
[22]; rosuvastatin administered with EDP‐305
  GM AUCR0‐inf, metabolite‐to‐parent ratio: 11.2%
